{"source": "paper PMC8489566", "about": "(ACS nano, 2020)", "key": {"human THP-1 macrophages": {"test_system": "human THP-1 macrophages", "format": "cell-based"}, "[1]": {"test_system": "mouse-derived J774A.1 macrophages", "format": "cell-based", "in_short": "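J774A.1 macrophages plated 24 h in RPMI with 10% FBS, then treated with test compound (20 nM, 1 μM or 50 μM) for 1 h at 37 °C and washed; positive control was 5 μg/mL rat anti-mouse SIRPα. Human RBCs were EDTA-washed, opsonized with 20 μg/mL rabbit anti-RBC IgG (1 h, RT), and PKH26-labelled. They were added at 10:1 for 1 h at 37 °C, then fixed and Hoechst-stained for fluorescence imaging.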"}, "SIRPα": {"test_system": "SIRPα", "experiment": "CD47-Fc inhibition assay", "format": "binding, human", "conditions": "THP-1 macrophages, 1 μM or 50 μM peptide 1 h, Fc-receptor blockade, 2 μg/mL CD47-Fc, anti-Fc fluorescence, n = 2 sets of triplicates"}}}
{"substance": "nS-wt: CD47's eight amino acid binding loop, wild-type nano-Self peptide, C-terminal amide", "values": [{"measurement": "phagocytosis levels at maximum peptide concentration", "setting": "human THP-1 macrophages; 50 μM peptide, opsonized RBCs", "value": "well above those for nS-X and nS-XX controls"}, {"measurement": "macrophages that internalize opsonized RBCs, peptide combined with anti-RBC", "setting": "human THP-1 macrophages; maximum peptide concentration (50 μM), anti-RBC ~133 nM, n = 3", "value": "~ 30%"}, {"measurement": "phagocytosis compared with anti-CD47", "setting": "human THP-1 macrophages; saturating peptide, opsonized RBCs", "value": "gives the same result as anti-CD47"}, {"measurement": "phagocytosis by mouse macrophages", "setting": "[1]; J774A.1 macrophages, opsonized RBCs, high concentrations (50 μM)", "value": "matches anti-CD47 blockade effects"}, {"measurement": "effective activity in the mouse macrophage assay relative to the human assay", "setting": "[1]; weaker in mouse than in human macrophages", "value": "~ 100 fold"}, {"measurement": "level of inhibition of CD47-Fc binding to macrophages", "setting": "SIRPα", "value": "inhibited"}]}
